CHRM5 PAM = CHRM5 positive allosteric modulation; 360,000 compounds, 0.3% hits; P08912; CHO-K1 hM5, Fluo-8 calcium, ACh EC20 PAM; 0% = ACh EC20, 100% = ACh EC100; activation, % at 3 µM; AID 624038;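 active = activation above the run cutoff, the mean activation of all test compounds plus 3 SD, cut at about 18% in these data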
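Assay system: CHO-K1 hM5 cells / Incubation: Fluo-8 loading 80 min at 37 °C plus 30 min room temperature / Technique: Fluo-8 calcium dye fluorescence, kinetic read / Repeats: single replicate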
CHRM4 PAM = positive allosteric modulators of human muscarinic M4 receptor; P08173; CHO-K1 hM4/Gqi5, Fluo-8 calcium fluorescence, ACh EC20; 0% = ACh EC20, 100% = maximal ACh; activation, % at 3 µM; 360,000 compounds, 0.4% hits; AID 624126;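 active = activation above its plate's cutoff, the mean activation of sample wells plus 3 SD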
Target sequence (P08173 whole entry, looked up): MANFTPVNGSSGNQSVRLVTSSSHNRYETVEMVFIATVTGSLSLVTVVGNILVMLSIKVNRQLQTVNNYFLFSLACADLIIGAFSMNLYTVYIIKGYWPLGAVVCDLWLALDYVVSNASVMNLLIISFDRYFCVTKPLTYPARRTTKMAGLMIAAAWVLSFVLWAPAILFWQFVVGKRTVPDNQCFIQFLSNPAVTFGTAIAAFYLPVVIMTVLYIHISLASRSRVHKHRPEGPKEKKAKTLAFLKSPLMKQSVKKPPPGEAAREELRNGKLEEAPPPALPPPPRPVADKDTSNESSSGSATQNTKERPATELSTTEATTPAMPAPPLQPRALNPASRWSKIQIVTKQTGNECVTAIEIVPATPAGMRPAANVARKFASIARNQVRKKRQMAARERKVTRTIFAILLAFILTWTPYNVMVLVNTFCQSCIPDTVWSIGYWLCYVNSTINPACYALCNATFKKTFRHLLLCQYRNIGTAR
CHRM5 agonist = agonists of human muscarinic M5 receptor (CHRM5) | activation, % at 3 µM | AID 624037 | 360,000 compounds, 0.19% hits | P08912 | CHO-K1 hM5 cells, Fluo-8 calcium fluorescence; 0% DMSO wells, 100% maximal acetylcholine response;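 active = activation above the run's mean over test compounds plus 3 SD, cut at about 23% in these data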;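 also: signal is peak over basal fluorescence ratio across the kinetic read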
CHRM4 antagonist = blocks acetylcholine activation of human M4 receptor; P08173; CHO-hM4 cells, ACh EC80, Fluo-8 calcium fluorescence; inhibition, % at 3 µM; 360,000 compounds, 0.73% hits; AID 624125;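 active = inhibition above its plate's cutoff, the mean inhibition of sample wells plus 3 SD, cut at about 27% in these data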;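 also: 0% = acetylcholine EC80 with DMSO and 100% = DMSO without agonist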
M4 ag = agonists of human muscarinic M4 receptor (CHRM4); P08173; CHO-K1 hM4/Gqi5, Fluo-8 calcium fluorescence; vehicle 0%, full acetylcholine response 100%; activation, % at 3 µM; 360,000 compounds, 0.14% hits; AID 624127;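 active = activation above the run mean over all test wells plus 3 SD, cut at about 32% in these data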;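 also: peak over basal fluorescence ratio per well then scaled between controls; 0% = DMSO wells and 100% = acetylcholine at EC100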
CHRM5 antagonist = blocks acetylcholine activation of human M5 receptor. P08912. CHO-hM5 cells, Fluo-8 calcium fluorescence, ACh EC80. inhibition, % at 3 µM. 360,000 compounds, 0.59% hits. AID 624040;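 active = inhibition above a per-plate cutoff, the mean of that plate's test compounds plus 3 SD, cut at about 27% in these data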;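 also: 0% = acetylcholine EC80 with DMSO and 100% = DMSO without agonist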
* hit, by the source's call. This is a sample that favours compounds with a hit; in the whole collection about 1.8% have one here.

SMILES	CHRM5 PAM	CHRM4 PAM	CHRM5 agonist	CHRM4 antagonist	M4 ag	CHRM5 antagonist
O=C(/C=C/c1c(F)cccc1Cl)NCCCN1CCOCC1	2.2	16.5*	-3.6	3.1	0.6	6.9
Cc1ccnc(Cc2ccccc2)n1	-1.5	4.4	-0.1	-3.6	1.1	1.7
CCCCCCCC(O)CC(CC1CCCCC1)C(=O)NN (stereo not given)	13.2	33.7*	-3.6	14.9	1.1	-3.6
O=C1c2ccccc2C(=O)N1Nc1ccccc1	-0.8	1.9	-6.5	3.7	0.4	8.4
O=C(Nc1ccc(F)cc1)c1cc(S(=O)(=O)Nc2ccc(F)cc2)cs1	-23.0	-11.6	3.4	7.9	9.8	32.2*
COc1cc2c(cc1OC)CN(C(=O)C1CCCN1S(=O)(=O)c1ccc(F)cc1)CC2 (stereo not given)	-1.0	17.0*	-1.2	-12.9	2.6	0.7
Cc1ccc(Cn2c(SCCN3CCCCC3)nc3c2c(=O)n(C)c(=O)n3C)cc1	-0.5	-0.7	-7.4	-1.8	0.1	-3.5
COc1cc(/C=C/C(=O)O)cc(S(=O)(=O)NC2CCCC2)c1OC	-5.7	-51.9	-2.4	98.1*	-1.5	5.2
CN(Cc1cccc(Cl)c1Cl)CC(O)COc1ccccc1 (stereo not given)	-1.8	-4.0	-3.1	-1.8	0.6	10.0
O=C(Cc1n[nH]c(=O)c2ccccc12)OCC(=O)c1ccc2c(c1)OCCO2	-5.8	6.5	2.8	-4.4	5.2	5.4
O=C(COc1cccnc1[N+](=O)[O-])Nc1ncc(Cl)cc1Cl	3.7	24.5*	3.4	-18.0	2.1	-0.6
CCc1cccc(CC)c1N1C(=O)COCC1=O	-1.6	-3.3	-1.0	-3.3	0.3	6.3
CCCCN(C1CCS(=O)(=O)C1)S(=O)(=O)c1ccc(OC)cc1 (stereo not given)	-2.8	-3.2	-0.3	3.4	1.1	0.7
O=C(CC1CCCC1)NNC(=O)c1ccc(Br)cc1	-9.5	1.0	0.3	0.7	2.0	10.7
COc1ccc2c3c(cccc13)C(=O)CC2	-9.8	-22.1	33.8*	26.3	78.5*	29.3*
COc1ccccc1NC(=O)Nc1ccccc1C(=O)NCCCN1CCOCC1	3.9	-8.3	-2.1	0.1	0.5	6.4
Cc1ccc(S(=O)(=O)N2C(c3ccc(Cl)c(Cl)c3)CC=C(C(=O)O)C2c2cccc(Cl)c2)cc1 (stereo not given)	-5.6	3.9	-2.4	0.2	9.0	10.6
O=C(CSc1nc2ccccc2c(=O)[nH]1)c1ccccc1	-3.4	6.5	2.3	-8.1	2.6	-3.6
CC#CC[N+](C)(C)CCCCCCCCCCCC	-21.6	-19.5	-11.4	26.6*	0.0	13.3
CC(=O)c1cccc(N=C2NC(=O)CS2)c1	0.1	4.3	-0.9	13.6	-0.3	5.7
COc1ccc(C2=Nn3c(nnc3-c3ccccc3F)SC2)cc1OC1CCCC1	-31.8	-9.3	-9.7	28.7*	5.8	11.6
CCCCN1C2=C(C(=O)CC(C)(C)C2)C(c2ccccc2)C2=C1c1ccccc1C2=O (stereo not given)	-3.1	7.5	-3.2	-13.6	1.8	0.8
Nc1c(C(=O)c2ccccc2)sc2nsc(SCCN3CCCC3)c12	-11.0	-16.9	31.6*	16.6	14.9	23.6
O=C(O)CCC(=O)NNc1nc2ccccc2nc1-c1ccccc1	18.8*	6.2	0.5	0.6	1.1	0.3
COC(=O)C1=CN(Cc2cccs2)C=C(C(=O)OC)C1c1ccc(OC)cc1OC	-14.6	0.7	-3.8	-3.5	-1.3	26.9*
SMILES	CHRM5 PAM	CHRM4 PAM	CHRM5 agonist	CHRM4 antagonist	M4 ag	CHRM5 antagonist
O=C(CCNC(=O)c1ccc(Br)cc1)NCc1ccco1	1.4	5.2	2.8	-5.5	2.3	-17.2
OC1(C#CCN2CCCC2)CCCCC1	-17.8	-5.8	-23.5	6.3	0.2	4.0
CN1C(=O)CSC1=Nc1ccc(F)cc1	5.3	14.3*	-1.8	-20.1	0.6	5.7
O=[N+]([O-])c1ccc(Sc2cccc[n+]2[O-])c2nonc12	-13.7	-41.6	16.6	64.0*	6.1	40.9*
COc1ccccc1NC(=S)NCCc1ccc(S(N)(=O)=O)cc1	-1.5	-3.0	0.3	-8.1	0.4	4.5
CCCCCN(C(=O)CCC(=O)OC(C)C(=O)NC1CCCCC1)c1c(N)n(CCCC)c(=O)[nH]c1=O (stereo not given)	-1.0	5.4	-5.2	7.1	0.0	7.0
COC(=O)Cn1c(O)c(N=NC(=O)CNC(=O)c2ccc3c(c2)OCCO3)c2ccccc21	10.9	2.0	-8.6	-1.1	3.3	-1.3
Oc1ccc(-c2[nH]ncc2-c2cnn(-c3ccccc3)c2)c(O)c1	2.7	1.1	-2.8	-0.2	1.2	11.9
O=C1NC(=Nc2cccnc2)S/C1=C/c1ccc(F)cc1	6.3	16.0*	1.0	-18.7	2.0	1.5
c1ccc(CNc2nc(NCc3ccccc3)c3sccc3n2)cc1	-21.2	-16.0	31.5*	70.9*	88.8*	44.0*
S=C1NC[C@H](Cc2cccc3ccccc23)N1CC1CCCCC1	6.8	9.6	-1.1	-4.2	4.2	5.5
CO[C@H]1CN(C)C(=O)c2ccc(NC(=O)c3ccc4c(c3)OCO4)cc2OC[C@H](C)N(CC2CC2)C[C@@H]1C	1.6	-6.2	-1.6	6.3	2.0	3.0
NC(Cc1ccccc1)c1csc(NC(=O)Nc2ccccc2Oc2ccccc2)n1 (stereo not given)	-3.8	-6.1	0.8	15.1	11.3	6.3
NC(Cc1ccc(C(F)(F)F)cc1)c1csc(Nc2ccccn2)n1 (stereo not given)	1.0	0.3	4.8	-3.1	41.0*	4.7
CCC(=O)NCCn1ccc2ccccc21	0.3	5.7	1.6	-5.8	0.6	1.6
COc1ccc2ccc(OC)c(/C=N/NC(=O)c3cc4ccccc4o3)c2c1	-3.4	3.2	-1.3	-12.8	3.0	2.8
O=C(c1ccc(F)cc1)N1CCN2C(=O)c3ccccc3C12c1ccccc1 (stereo not given)	-34.9	-24.0	-15.2	5.9	17.9	34.4*
NC(Cc1ccc(F)cc1)c1csc(NC(=O)NC(c2ccccc2)c2ccccc2)n1 (stereo not given)	-1.2	6.6	2.1	27.8*	17.3	3.2
COc1ccccc1NC1=CC(=O)CC(c2ccccc2)C1 (stereo not given)	-1.7	0.9	-1.9	9.5	1.7	6.4
O=C(COc1ccccc1)NC1CCS(=O)(=O)C1 (stereo not given)	5.7	1.4	1.5	-5.6	1.4	-2.9

Screens from PubChem BioAssay.
